B1: tRNA (parent)
chain: GUUCCGUUGGCGUAAUGGUAACGCGUCUCCCUCCUAAGGAGAAGACUGCGGGUUCGAGUCCCGUACGGAACG

Variants of: B1
Assay: yeast fitness, log relative to wild type (ln ratio); higher = fitter; tRNA-Arg(CCU), competitive growth, 37 C, 1 M NaCl
Method in brief: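 BY4742 cells without the chromosomal tRNA-Arg(CCU) gene carried a combinatorial variant library on a HIS3 centromeric plasmid, from two independent transformations. After 4 generations in SC-HIS at 30 °C, pools spent ~6.5 generations (~26.5 h) in SC-HIS 1M NaCl at 37 °C, giving three outputs per input, and 125 bp paired-end Illumina reads counted the variants. Fitness is the natural log of each genotype's generations over the wild type's, with generations taken as OD-scaled log2 output/input frequency weighted by inverse variance across replicates.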

Variant | yeast fitness (ln)
G1A G6A A70U C71U | -0.153
G1A A43C C46U A69G A70G C71U | -0.13
G1A G6A A43C C46U C66U A69G C71U | -0.252
G1A C46U C66A A70U C71U | -0.171
G1A A43C C46U C66U A69G C71U | -0.295
G1A A43C C46U C66A A69G A70U C71U | -0.36
G1A G6A A43C C66U A70G C71U | -0.377
G1A C27U A43C C46U A70G | -0.147
G1A C27U A43C C46U A70U | -0.203
G1A C27U C46U A69G | -0.304
G1A G6A A43C A69G A70G | -0.301
G1A G6A A43C A69G A70U | -0.224
G1A C27U A43C C46U C66A A69G A70G C71U | -0.305
G1A G6A A43C C66U A69G A70G C71U | -0.245
G1A C27U C66U A70U C71U | -0.342
G1A C27U A43C C46U C66U A69G A70G | -0.188
G1A C27U A43C C46U C66U A69G A70U | -0.4
G1A C46U C66U A70U C71U | -0.214
G1A C27U C46U C66A A70G C71U | -0.187
G1A C27U A43C C46U C66U A69G A70U C71U | -0.448
G1A C66U A69G A70G C71U | -0.217

Variant | yeast fitness (ln)
G1A C46U C66U A69G A70G C71U | -0.158
G1A G6A C27U A43C A70U C71U | -0.314
G1A G6A A43C C46U C66U A69G A70U C71U | -0.4
G1A C27U C66A A69G A70U | -0.19
G1A C27U C46U C66A A70U C71U | -0.208
G1A A43C C66U A70G | -0.236
G1A A43C C66U A70U | -0.21
G1A C27U A69G | -0.295
G1A G6A A70U | -0.0929
G1A G6A A70G | -0.156
G1A C66A A70G | -0.0993
G1A C66A A70U | -0.0714
G1A C27U C46U C66U A70U C71U | -0.283
G1A C27U A43C C66A A70G | -0.173
G1A C27U A43C C66A A70U | -0.136
G1A A70G C71U | -0.0244
G1A C46U A69G A70U C71U | -0.359
G1A C27U C46U A69G C71U | -0.047
G1A C27U | -0.105
G1A C27U A43C C46U A69G | -0.116
G1A G6A A43C C66U | -0.195

Variant | yeast fitness (ln)
G1A G6A C27U A43C C46U A69G C71U | -0.268
G1A G6A C27U A43C C46U A69G A70U C71U | -0.399
G1A A43C C46U A69G A70U C71U | -0.33
G1A G6A A43C C46U C66A C71U | -0.26
G1A A43C C46U C66A C71U | -0.139
G1A C27U A43C A69G A70G C71U | -0.299
G1A G6A A43C C46U C66U A70U C71U | -0.331
G1A G6A A43C A70U | -0.221
G1A G6A A43C A70G | -0.12
G1A C27U A43C C46U C66A A70U | -0.155
G1A C27U A43C C46U C66A A70G | -0.248
G1A C27U C66A C71U | -0.159
G1A A43C C66U A70U C71U | -0.25
G1A C46U C66A A70G C71U | -0.11
G1A C27U A43C C46U C66A A70G C71U | -0.211
G1A C66A A70U C71U | -0.144
G1A C66U A70G C71U | -0.287
G1A C27U C46U A70U C71U | -0.178
G1A A43C C66U A69G A70U C71U | -0.338
G1A G6A C27U A43C A69G A70G C71U | -0.33
G1A A69G A70U C71U | -0.44

Variant | yeast fitness (ln)
G1A C27U A43C A69G C71U | -0.318
G1A A43C A69G A70G C71U | -0.353
G1A C27U C46U A69G A70G C71U | -0.16
G1A C27U C66A A70U | -0.132
G1A C27U C66A A70G | -0.212
G1A C27U A43C C46U C66A A70U C71U | -0.359
G1A C46U C66A A70U | -0.0792
G1A C46U C66A A70G | -0.0981
G1A G6A C27U A43C A69G A70G | -0.0719
G1A C27U A43C C66U A69G A70U C71U | -0.505
G1A C27U C46U C66U A70G | -0.157
G1A C27U C46U C66U A70U | -0.154
G1A C27U A43C C46U C66A A69G A70U C71U | -0.415
G1A C46U C66U | -0.118
G1A C46U C66A | 0.0129
G1A C66U A70G | -0.107
G1A C66U A70U | -0.105
G1A C46U A70G C71U | -0.0168
G1A A43C C66A A70U C71U | -0.321
G1A C46U A70U C71U | -0.0276
